# PubChem BioAssay AID1217 (Sanford-Burnham Center for Chemical Genomics, 2008)
# The campaign covered roughly 190,000 compounds. About 1,300 (0.68%) were called active. The sample as a whole holds a higher share of actives than the screen did. Values without a mark were called inactive.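 Rule for the calls: active = primary screen inhibition at 20 µM above a set limit (cut at about 50% in these data); inactive = the rest.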
# System: diaphorase (Clostridium kluyveri)
# Assay: compounds blocking diaphorase resazurin reduction – biochemical, uHTS, resorufin fluorescence, counter-screen for diaphorase-coupled primary assays, primary screen (AID 1217);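 note: plate controls were DMSO with full reaction for no effect and wells lacking NADH for full effect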
# Conditions: diaphorase resazurin-to-resorufin fluorescence, NADH, 16 min; at 20 µM; active compounds read high; bacterial (C. kluyveri) enzyme, not human
# Summary of the method: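 Assay system: diaphorase enzyme from Clostridium kluyveri; Input: enzyme working solution with 0.14 U/mL diaphorase; Timing: 16 min at room temperature; Technique: resorufin fluorescence, excitation 544 nm, emission 590 nm; Benchmarks: positive control minus NADH, DMSO neutral control.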
row,SMILES,inhibition
1,O=C(/C=C/c1ccc(F)cc1)NCCNC(=O)/C=C/c1ccc(F)cc1,3.6%
2,O=C(CSc1ccc2nnc(-c3ccccc3)n2n1)N1CCCc2ccccc21,56.2% (active)
3,O=c1[nH]c2ccccc2n2c(-c3ccccc3)nnc12,66.5% (active)
4,C/C(=N\N1CCN(Cc2ccc(C)cc2)CC1)c1ccco1,3.3%
5,Cc1ccc(-n2[nH]c(C)c(/C=N/NC(=O)c3cccc([N+](=O)[O-])c3)c2=O)cc1C,22%
6,O=C(CO/N=C/c1ccc(OC(F)F)cc1)NCc1ccc(F)cc1,9.6%
7,C/C(=N\Nc1ccc([N+](=O)[O-])cc1)c1ccc(-n2nncc2C(C)(C)C)cc1,5%
8,CCN(CC)CCN(C(=O)c1cccc([N+](=O)[O-])c1)c1nc2ccc(OC)cc2s1,9.6%
9,CN(c1ccc(C(=O)NCc2ccccn2)cc1)S(C)(=O)=O,5.3%
10,COC(=O)c1ccc(OCC(=O)NC(C)(C)C)cc1,-15.5%
11,CCOc1ccc(-n2c(O)c(/C=N/Nc3nnc(C)c(=O)[nH]3)c3ccccc3c2=O)cc1,89.8% (active)
12,CC(C)Oc1ccc(CC(=O)NNC(=S)Nc2ccc(Br)cc2)cc1,-0.6%
13,Cc1cc(Oc2ccccc2)nc(N2CCOCC2)n1,8.4%
14,N#Cc1c(-c2ccc(F)cc2)cc(C2CC2)nc1SCC(=O)c1cccs1,12.8%
15,N/C(=N\OC(=O)Cc1ccccc1[N+](=O)[O-])c1ccc(Br)cc1,23.2%
16,Cc1ccccc1N/N=C/c1ccc(N2CCOCC2)cc1,13.9%
17,Cc1ccc2[nH]c(=O)c(-c3nc4c(C)cccn4c3NCc3ccco3)cc2c1,51.5% (active)
18,Cc1nc(-c2ccccc2)sc1C(=O)/C=C/c1ccccc1,13.8%
19,Oc1c(C=Nc2cccc3nsnc23)ccc2ccccc12,62.8% (active)
20,Cc1nc2ccccc2n1CC(=O)N/N=C/c1cccnc1,8.6%
21,COc1ccc(N(C)S(=O)(=O)c2cccc3nsnc23)cc1,3.7%
22,O=C(CSc1ccc(-c2ccco2)nn1)NCc1ccc2c(c1)OCO2,18.6%
23,Cc1cc(C)c2c(-n3cccc3)c(NC(=O)OCc3ccccc3)sc2n1,18.4%

row,SMILES,inhibition
1,CCOc1ccc(-n2c(O)c(/C=N/Nc3nc(C)cc(C)n3)c3ccccc3c2=O)cc1,-1.1%
2,CCCCCCCNc1nc(Cl)nc(NCCO)n1,-16.1%
3,O=C(NNC(=O)C1CCN(c2ncccn2)CC1)c1ccccc1,-1.9%
4,Cc1[nH]n(-c2ccccc2)c(=O)c1/C=N/NC(=O)c1ccoc1C,50.1% (active)
5,OCCC1CN(Cc2cccn2-c2nccs2)CCN1CCc1ccccc1 (stereo unspecified),18.5%
6,CN(Cc1ccccc1)C(=O)COC(=O)c1ccccc1Nc1ccccc1,28.3%
7,COC(=O)C1=C(C)NC(=O)CC1c1ccccc1OC (stereo unspecified),6.8%
8,CCOC(=O)C1=NOC(Cn2cc(C(C)=O)c(=O)[nH]c2=O)C1 (stereo unspecified),2.6%
9,Cc1cc(=O)[nH]c(=S)[nH]1,5.9%
10,COc1cccc(CNn2cn[nH]c2=S)c1OCc1ccccc1,79.8% (active)
11,O=C(N1CCCCC1)N1CCN(C(=O)N2CCCCC2)CC1,-5.4%
12,Cc1ccc(/C=N\n2c(-c3ccccc3)n[nH]c2=S)s1,19.9%
13,COC(=O)C[n+]1cccc2ccccc21,2.1%
14,Cn1ncc2c(NNC(=O)Cc3cccc4ccccc34)ncnc21,8.6%
15,O=C(O)/C=C/c1cn(Cc2ccccc2)nc1-c1cccs1,9.8%
16,C/C(=C\c1ccco1)C1Nc2cccc3cccc(c23)N1,69.5% (active)
17,O=C(Cc1ccccc1)NCC1OCCc2ccccc21 (stereo unspecified),24.1%
18,O=C(CCN1C(=O)c2ccccc2C1=O)NCCCn1ccnc1,-0.3%
19,O=C(NCc1ccccn1)c1cc(-c2ccccc2Cl)on1,4.9%
20,CC(=O)Nc1ccc(S(=O)(=O)NC(C)C(=O)OCC(=O)NC2CCCC2)cc1 (stereo unspecified),6.2%
21,CCN1C(=O)c2cccc3c(N)ccc1c23,57.3% (active)
22,COc1cccc(CC2(CO)CCCN(Cc3nc(-c4cccs4)oc3C)C2)c1 (stereo unspecified),17.2%
23,O=C(/C=C/c1ccc(F)cc1)NC(=S)NNC(=O)c1cccnc1,67.6% (active)

row,SMILES,inhibition
1,O=C(CN1CCOCC1)Nc1c(-c2ccccc2)c2cc(Br)ccc2[nH]c1=O,12.8%
2,O=C(O)c1cccc(S(=O)(=O)Nc2ccc(O)cc2Sc2nc3ccccc3s2)c1,7.5%
3,O=C(CCc1ccccc1)NNC(=O)c1ccc(Br)cc1,-5.7%
4,O=C(Nc1cc(N2CCOCC2)ncn1)NC1(C(F)(F)F)Oc2ccc(Cl)cc2O1 (stereo unspecified),62.6% (active)
5,CC(=O)n1cc([C@H]2C=C(C(=O)N3CCOCC3)O[C@@H](OCc3ccc(CO)cc3)C2)c2ccccc21,-0.6%
6,Cc1cc(C)cc(OCc2nnc(SCC(=O)Nc3ccccc3)o2)c1,8.2%
7,COC(=O)c1ccc(C(=O)OC)c(NC(=S)N2CCN(c3ccc(F)cc3)CC2)c1,11.5%
8,COc1ccc(/C=C/CN2CCN(Cc3ccc(C)cc3)C(CCO)C2)cc1 (stereo unspecified),7.2%
9,COc1ccc(-c2cc(C3CCN(c4ncccc4[N+](=O)[O-])CC3)[nH]n2)cc1,52.2% (active)
10,CC(=O)C1=C(O)C(=O)N(c2cccnc2)C1c1ccc([N+](=O)[O-])cc1 (stereo unspecified),9.5%
11,CCC1CCCCN1C(=O)CSc1nc2c(c(=O)n(C)c(=O)n2C)n1C (stereo unspecified),6.8%
12,COc1cccc(/C=N/Nc2ncc(C(F)(F)F)cc2Cl)c1O,0%
13,CN(C)NC(=O)C(NC(=O)c1ccc(N)cc1)C12CC3CC(CC(C3)C1)C2 (stereo unspecified),4.7%
14,CC1=C/C(=N\S(=O)(=O)c2ccccc2)C(C(C)C)=CC1=O,21.7%
15,Cc1nn(C)c(Oc2ccccc2)c1[N+](=O)[O-],13.6%
16,Cc1ccc(O)c(NC(=S)NC(=O)COc2ccc(Br)cc2)c1,1.8%
17,COc1ccc(OC)c2[nH]c(=O)c(CCNC(=O)C(=O)c3c[nH]c4ccccc34)cc12,66.1% (active)
18,O=c1[nH]c(=S)[nH]c2[nH]c(=S)[nH]c12,87.4% (active)
19,O=C(CCN1CCN(c2ccccc2)CC1)NNC(=S)Nc1ccccc1,20.6%
20,Cc1cccc(NC(=O)CSc2nnc(-c3ccco3)o2)c1,9.8%
21,Cc1noc(/C=C/c2ccco2)c1S(=O)(=O)N1CCC(C(=O)Nc2ccc(Cl)cn2)CC1,14.1%
22,CCc1ccc(C2C(C#N)=C(N)Oc3n[nH]c(CC(=O)OC)c32)cc1 (stereo unspecified),4%
23,COCCn1nnnc1C(c1cc2ccc(OC)cc2[nH]c1=O)N1CCc2ccccc2C1 (stereo unspecified),52.1% (active)

row,SMILES,inhibition
1,CCCc1[nH]nc2c1C(c1c(C)nn(-c3ccccc3)c1Cl)C(C#N)=C(N)O2 (stereo unspecified),26.8%
2,Cc1ccc2[nH]c(=O)c(CC=C(Cl)Cl)c(C)c2c1,7.7%
3,Cc1ccc(NC(=O)c2sccc2C)cc1[N+](=O)[O-],12.8%
4,O=C(CSc1nnc(-c2cccnc2)n1Cc1ccco1)c1ccc(Cl)c(Cl)c1,4%
5,O=C(Oc1cccc(NC2=NS(=O)(=O)c3ccccc32)c1)c1ccncc1,50.9% (active)
6,Cc1nn(C)cc1C(=O)Nc1ccccc1Br,13.9%
7,COc1ccc(NC(=O)Nc2ccc3nc(C)c(C)nc3c2)cc1,13.6%
8,N#C/C=C(/c1ccc(F)cc1)N1CCOCC1,20.9%
9,Cc1ccc(NC(=O)CSc2nnc(CNC(=O)c3ccccc3F)o2)cc1,-12.4%
10,COc1ccc(CN2CCC(c3nc4ccc(Cl)cc4[nH]3)CC2)cc1,2.5%
11,CCN(CC)c1ccc2cc(C(=O)O)c(=O)oc2c1,11.2%
12,Cn1cnnc1SCc1nnc(-c2ccccc2Br)o1,4.8%
13,CC(=O)Nc1ccc(S(=O)(=O)N(CCc2ccccc2)CC(=O)N/N=C/c2ccc(C(=O)O)cc2)cc1,0.3%
14,C=CCN1C(=O)C(O)(CC(=O)c2ccc(Cl)cc2)c2ccccc21 (stereo unspecified),20%
15,c1ccc(C2=Nc3cccc4cccc(c34)N2)cc1,27%
16,CCc1cccc(NC(=O)CCNS(=O)(=O)c2cccc3nonc23)c1,6.4%
17,CCCCCC(=O)NC(=S)NNC(=O)c1ccc([N+](=O)[O-])cc1,54.7% (active)
18,COc1ccc(CNC(=O)CN(Cc2ccc(Cl)cc2)S(C)(=O)=O)cc1,12.3%
19,N#C/C(=C\C1=C(N2CCOCC2)C(=C\c2ccccc2)/CC1)C(=O)Nc1ccccc1F,28.4%
20,O=[N+]([O-])c1cccc(-c2nnc3c4ccccc4c4ccccc4n23)c1,3.7%
21,CN(C)c1ccc(/C=N/Nc2cc(N3CCOCC3)nc(N3CCOCC3)n2)cc1,58% (active)
22,CC(C)CCN1CCN(Cc2cn[nH]c2C2CCCCC2)CC1CCO (stereo unspecified),8.8%
